Reference: ChEMBL document CHEMBL1133762, “Aureobasidins: structure-activity relationships for the inhibition of the human MDR1 P-glycoprotein ABC-transporter” (J Med Chem, 2000)
≈ marks a conversion by molar mass, not a printed value. Square brackets hold non-standard residues; d marks the D form. Peptide text beside a SMILES is read from it. Hmp(2R,3S) = CC[C@H](C)[C@@H](O)C(=O)O; NMeVal(β-OH) = CN[C@H](C(=O)O)C(C)(C)O; NMeF = CN[C@@H](Cc1ccccc1)C(=O)O; NMeV = CN[C@H](C(=O)O)C(C)C

Columns and labels:
Saccharomyces cerevisiae [1] = assay: Minimum growth-inhibitory concentration against Saccharomyces cerevisiae ATCC 9763 by agar dilution method by the suspension of a fungi containing ~5 x 10e (7) cells/mL.; assay type: functional
Procedure, shortened: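 Agar dilution on Sabouraud–dextrose agar plates with graded compound concentrations. A loopful of yeast suspension (about 5 × 10⁷ cells/mL) was streaked on the surface. Plates were incubated at 30 °C for 3 days. MIC is the lowest concentration with no detectable growth.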

[2] = target: T1, ATP-dependent translocase ABCB1 (Homo sapiens, UniProt P08183); assay: (§1) Human MDR1 Pgp inhibitory activity by using standard calcein-AM efflux method with the human leukemia CEM cells.; assay type: cell-based, CCRF-CEM
T1 sequence (P08183 whole entry): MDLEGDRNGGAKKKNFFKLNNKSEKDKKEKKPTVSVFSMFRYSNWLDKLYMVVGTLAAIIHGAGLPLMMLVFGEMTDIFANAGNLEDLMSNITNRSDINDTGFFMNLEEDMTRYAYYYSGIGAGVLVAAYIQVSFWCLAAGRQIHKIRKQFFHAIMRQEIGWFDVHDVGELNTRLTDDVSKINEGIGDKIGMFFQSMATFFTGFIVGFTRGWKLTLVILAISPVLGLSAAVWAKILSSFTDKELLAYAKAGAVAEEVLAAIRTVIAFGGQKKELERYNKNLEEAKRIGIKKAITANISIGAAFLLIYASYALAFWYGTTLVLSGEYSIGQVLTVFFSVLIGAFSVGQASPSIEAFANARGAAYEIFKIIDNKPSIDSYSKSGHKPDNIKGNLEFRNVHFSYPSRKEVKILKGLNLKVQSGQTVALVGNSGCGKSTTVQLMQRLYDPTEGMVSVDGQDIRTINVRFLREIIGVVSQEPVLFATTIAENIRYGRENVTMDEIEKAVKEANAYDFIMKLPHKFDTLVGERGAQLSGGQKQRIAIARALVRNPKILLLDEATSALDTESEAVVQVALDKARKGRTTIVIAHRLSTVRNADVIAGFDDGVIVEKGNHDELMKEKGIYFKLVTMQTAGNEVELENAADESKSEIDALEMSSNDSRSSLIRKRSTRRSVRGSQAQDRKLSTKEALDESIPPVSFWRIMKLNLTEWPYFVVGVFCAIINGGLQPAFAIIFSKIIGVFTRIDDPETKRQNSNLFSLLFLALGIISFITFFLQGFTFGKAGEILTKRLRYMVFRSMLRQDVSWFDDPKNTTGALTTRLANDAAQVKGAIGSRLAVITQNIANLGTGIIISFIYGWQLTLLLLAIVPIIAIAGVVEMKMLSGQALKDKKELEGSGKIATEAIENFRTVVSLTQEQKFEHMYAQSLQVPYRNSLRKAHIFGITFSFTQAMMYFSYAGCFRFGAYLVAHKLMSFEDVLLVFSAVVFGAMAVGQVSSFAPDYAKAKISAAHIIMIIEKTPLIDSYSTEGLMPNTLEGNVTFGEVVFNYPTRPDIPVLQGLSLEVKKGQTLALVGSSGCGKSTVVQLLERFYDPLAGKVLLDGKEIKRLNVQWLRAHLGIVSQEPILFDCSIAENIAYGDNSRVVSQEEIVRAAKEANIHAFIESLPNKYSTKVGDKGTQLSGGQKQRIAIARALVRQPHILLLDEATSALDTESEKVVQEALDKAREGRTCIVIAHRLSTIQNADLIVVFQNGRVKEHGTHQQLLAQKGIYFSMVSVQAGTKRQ

[3] = target: P-glycoprotein (ABCB1, MDR1) (Homo sapiens, UniProt P08183); assay: as §1; assay type: cell-based, CCRF-CEM; conditions: probe calcein-AM; for IC50: human, human leukemia CEM cells
Chain of P-glycoprotein (ABCB1, MDR1) (P08183 whole entry): as above

[4] = target: T1, ATP-dependent translocase ABCB1; assay: Direct comparison of the antifungal activities with the relative Pgp-inhibitory potencies, calculated by comparing ug/mL IC50(or IC20).; assay type: functional
Saccharomyces cerevisiae [5] = assay: Relative antifungal activity (against Saccharomyces cerevisiae) compared to AbA

For `CC[C@@H](C)[C@@H]1NC(=O)[C@@H]2CCCN2C(=O)[C@H]([C@H](O)c2ccccc2)N(C)C(=O)[C@H](Cc2ccccc2)NC(=O)[C@H](C(C)C)N(C)C(=O)[C@@H]([C@@H](C)CC)OC(=O)[C@H](C(C)(C)O)N(C)C(=O)[C@H](CC(C)C)NC(=O)[C@H](C(C)C)N(C)C1=O`, the MIC (Saccharomyces cerevisiae [1]) was 0.8 µg/mL (≈ 0.716 µM).
Compound `CC[C@@H](C)[C@@H]1NC(=O)[C@@H]2CCCN2C(=O)[C@H]([C@H](O)c2ccccc2)N(C)C(=O)[C@H](Cc2ccccc2)NC(=O)[C@H](C(C)C)N(C)C(=O)[C@@H]([C@@H](C)CC)OC(=O)[C@H](C(C)C)N(C)C(=O)[C@H](CC(C)C)NC(=O)[C@H](C(C)C)N(C)C1=O` has an MIC (Saccharomyces cerevisiae [1]) of 1.7 µg/mL (≈ 1.54 µM).
`CC[C@@H](C)[C@@H]1NC(=O)[C@@H]2CCCN2C(=O)[C@H](Cc2ccccc2)N(C)C(=O)[C@H](Cc2ccccc2)NC(=O)[C@H](C(C)C)N(C)C(=O)[C@@H]([C@@H](C)CC)OC(=O)[C@H](C(C)(C)O)N(C)C(=O)[C@H](CC(C)C)NC(=O)[C@H](C(C)C)NC1=O` was tested, and the MIC (Saccharomyces cerevisiae [1]) was 1.6 µg/mL (≈ 1.47 µM).
In the case of `CC[C@H](C)[C@@H]1NC(=O)[C@@H]2CCCN2C(=O)[C@H](Cc2ccccc2)N(C)C(=O)[C@H](Cc2ccccc2)NC(=O)[C@H](C(C)C)N(C)C(=O)[C@@H]([C@@H](C)CC)OC(=O)C(C(C)(C)O)N(C)C(=O)[C@H](CC(C)C)NC(=O)[C@H](C(C)C)N(C)C1=O` (some centres undefined), the IC50 [2] is reported as 360 nM and the IC20 [3] is reported as 100 nM.
With `CC[C@H](C)[C@@H]1NC(=O)[C@@H]2CCCN2C(=O)[C@H](Cc2ccccc2)N(C)C(=O)[C@H](Cc2ccccc2)NC(=O)[C@H](C(C)C)N(C)C(=O)[C@@H]([C@@H](C)CC)OC(=O)[C@@H](C(C)(C)O)N(C)C(=O)[C@H](CC(C)C)NC(=O)[C@H](C(C)C)N(C)C1=O` the IC50 [3] was 390 nM, the IC20 [3] was 100 nM and the MIC (Saccharomyces cerevisiae [1]) was > 25 µg/mL.
`CC[C@H](C)[C@H]1OC(=O)[C@H](C(C)(C)O)N(C)C(=O)[C@H](CC(C)C)NC(=O)[C@H](C(C)C)N(C)C(=O)[C@H](C(C)C)NC(=O)[C@@H]2CCCN2C(=O)[C@H](Cc2ccccc2)N(C)C(=O)[C@H](Cc2ccccc2)NC(=O)[C@H](C(C)C)N(C)C1=O` (cyclo(F[NMeF]PV[NMeV]L[NMeVal(β-OH)][Hmp(2R,3S)][NMeV])) gave an IC50 [2] of 1290 nM, an IC20 [3] of 410 nM and an MIC (Saccharomyces cerevisiae [1]) of 0.4 µg/mL (≈ 0.368 µM). The “Pgp AbA/analogue ratio” value [4] was 1.8.
For `CC[C@@H](C)[C@@H]1NC(=O)[C@@H]2CCCN2C(=O)[C@H](Cc2ccccc2)N(C)C(=O)[C@H](Cc2ccccc2)NC(=O)[C@H](C(C)C)N(C)C(=O)[C@@H](C(C)C)OC(=O)[C@H](C(C)(C)O)N(C)C(=O)[C@H](CC(C)C)NC(=O)[C@H](C(C)C)N(C)C1=O`, the MIC (Saccharomyces cerevisiae [1]) was 0.4 µg/mL (≈ 0.368 µM).
`CC[C@H](C)[C@@H]1NC(=O)[C@@H]2CCCN2C(=O)[C@H](Cc2ccccc2)N(C)C(=O)[C@H](Cc2ccccc2)NC(=O)[C@H](C(C)C)N(C)C(=O)[C@@H]([C@@H](C)CC)OC(=O)[C@H](C(C)(C)O)N(C)C(=O)[C@H](CC(C)C)NC(=O)[C@@H](C(C)C)N(C)C1=O` was tested, and the IC50 [2] was > 2730 nM, the IC20 [3] was 1800 nM and the MIC (Saccharomyces cerevisiae [1]) was > 25 µg/mL.
`CC[C@@H](C)[C@@H]1NC(=O)[C@@H]2CCCN2C(=O)[C@H](Cc2ccccc2)N(C)C(=O)[C@H](Cc2ccccc2)NC(=O)[C@H](C(C)C)N(C)C(=O)[C@@H]([C@@H](C)CC)OC(=O)[C@]2(OC2(C)C)N(C)C(=O)[C@H](CC(C)C)NC(=O)[C@H](C(C)C)N(C)C1=O` gave an IC50 [3] of 1550 nM and an IC20 [3] of 460 nM.
For `CC[C@@H](C)[C@@H]1NC(=O)[C@@H]2CCCN2C(=O)[C@H](Cc2ccccc2)N(C)C(=O)[C@H](Cc2ccccc2)NC(=O)[C@H](C(C)C)N(C)C(=O)[C@@H]([C@@H](C)CC)OC(=O)C(=C(C)C)N(C)C(=O)[C@H](CC(C)C)NC(=O)[C@H](C(C)C)N(C)C1=O`, the MIC (Saccharomyces cerevisiae [1]) was > 25 µg/mL.
For `CC[C@H](C)[C@@H]1NC(=O)[C@@H]2CCCN2C(=O)[C@H](Cc2ccccc2)N(C)C(=O)[C@H](Cc2ccccc2)NC(=O)[C@H](C(C)C)N(C)C(=O)[C@@H]([C@@H](C)CC)OC(=O)[C@H](C(C)(C)O)N(C)C(=O)[C@H](CC(C)C)NC(=O)[C@H](C(C)C)N(C)C1=O`, the IC50 [3] was 2270 nM, the IC20 [3] was 680 nM and the MIC (Saccharomyces cerevisiae [1]) was 0.4 µg/mL (≈ 0.363 µM).
With `CC[C@H](C)[C@@H]1NC(=O)[C@H]2CCCN2C(=O)[C@H](Cc2ccccc2)N(C)C(=O)[C@H](Cc2ccccc2)NC(=O)[C@H](C(C)C)N(C)C(=O)[C@@H]([C@@H](C)CC)OC(=O)[C@H](C(C)(C)O)N(C)C(=O)[C@H](CC(C)C)NC(=O)[C@H](C(C)C)N(C)C1=O` the IC50 [2] was > 2700 nM, the IC20 [3] was 1360 nM and the MIC (Saccharomyces cerevisiae [1]) was 1.6 µg/mL (≈ 1.45 µM).
With `CC[C@@H](C)[C@@H]1NC(=O)[C@@H]2CCCN2C(=O)[C@H](Cc2ccccc2)N(C)C(=O)[C@H](Cc2ccccc2)NC(=O)[C@H](C(C)C)N(C)C(=O)[C@@H]([C@@H](C)CC)OC(=O)[C@H](C(C)(C)O)N(C)C(=O)[C@H](CC(C)C)NC(=O)C(C(C)C)OC1=O` (some centres undefined) the IC50 [3] was 1660 nM, the IC20 [3] was 460 nM and the “Pgp AbA/analogue ratio” value [4] was 1.4. The “antifungal AbA/analogue ratio” value (Saccharomyces cerevisiae [5]) was < 0.016.
